Calls of active or inactive are those of the source.
Experiments:
[1] = target: T1, Calpain-1 catalytic subunit (Homo sapiens) (UniProt P07384); experiment: Inhibition of human Calpain1 at 50 uM using Ac-LLY-AFC as substrate preincubated for 5 mins followed by substrate addition and measured after 10 mins by fluorescence method relative to control
T1 sequence (whole entry): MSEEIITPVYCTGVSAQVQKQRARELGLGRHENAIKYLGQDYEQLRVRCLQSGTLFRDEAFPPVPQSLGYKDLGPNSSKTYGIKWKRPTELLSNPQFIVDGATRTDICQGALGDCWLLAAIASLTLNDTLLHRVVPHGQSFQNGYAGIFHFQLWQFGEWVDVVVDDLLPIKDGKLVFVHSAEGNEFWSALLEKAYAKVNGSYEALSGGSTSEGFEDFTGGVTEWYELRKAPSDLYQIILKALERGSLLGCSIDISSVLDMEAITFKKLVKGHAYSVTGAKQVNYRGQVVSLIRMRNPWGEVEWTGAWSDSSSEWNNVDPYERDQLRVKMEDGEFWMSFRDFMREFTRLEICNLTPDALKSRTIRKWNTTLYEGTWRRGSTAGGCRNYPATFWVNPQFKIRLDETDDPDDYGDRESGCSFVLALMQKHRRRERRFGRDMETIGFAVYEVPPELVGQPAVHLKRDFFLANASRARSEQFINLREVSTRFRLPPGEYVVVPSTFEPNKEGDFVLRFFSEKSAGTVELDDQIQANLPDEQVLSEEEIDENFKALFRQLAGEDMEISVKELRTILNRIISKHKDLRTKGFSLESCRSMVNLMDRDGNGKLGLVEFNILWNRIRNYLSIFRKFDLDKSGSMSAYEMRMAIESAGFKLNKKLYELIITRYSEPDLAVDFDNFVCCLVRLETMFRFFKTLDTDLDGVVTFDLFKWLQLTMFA

Enterovirus A71 [2] = experiment: Irreversible covalent inhibition of Enterovirus 71 3C protease assessed as Kinact/Ki ratio using NMA-IEALFQGPPK(DNP)FR as substrate and measured for 1 to 1.5 hrs by fluorescence method
[3] = target: Chymotrypsinogen A (Bos taurus) (UniProt P00766); experiment: Inhibition of bovine pancreas alpha-chymotrypsin at 50 uM after 30 mins using N-Succinyl-L-phenylalanine- p-nitroanilide measured for 30 mins
[4] = target: T2, Cathepsin K (Homo sapiens) (UniProt P43235); experiment: Inhibition of human Cathepsin K at 50 uM using Ac-LR-AFC as substrate preincubated for 10 to 15 mins followed by substrate addition and measured for 30 to 60 mins by fluorescence method relative to control
T2 sequence (whole entry): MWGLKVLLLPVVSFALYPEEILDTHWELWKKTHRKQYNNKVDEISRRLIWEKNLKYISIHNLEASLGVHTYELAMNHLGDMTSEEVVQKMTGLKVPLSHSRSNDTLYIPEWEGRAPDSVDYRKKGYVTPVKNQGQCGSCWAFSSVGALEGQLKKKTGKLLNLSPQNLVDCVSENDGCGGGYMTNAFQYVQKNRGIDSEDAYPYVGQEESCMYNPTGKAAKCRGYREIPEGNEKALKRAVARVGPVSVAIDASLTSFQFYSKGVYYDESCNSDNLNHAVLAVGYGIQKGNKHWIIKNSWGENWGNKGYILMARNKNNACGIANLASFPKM

Enterovirus A71 [5] = experiment: Antiviral activity against pseudotyped Enterovirus A71 infected in human muscular rhabdomyosarcoma cells treated prior to viral infection and measured after 24 hrs by luminescence method; format: functional, organism-based; settings: Enterovirus A
Enterovirus A71 [6] = experiment: Irreversible covalent inhibition of Enterovirus 71 3C protease up to 80 uM using NMA-IEALFQGPPK(DNP)FR as substrate by fluorescence method; settings: TDE = time-dependent effect
Enterovirus A71 [7] = experiment: Binding affinity to Enterovirus 71 3C protease assessed as enzyme-compound covalent adduct formation via Cys147 residue by measuring ratio of peak intensity of covalently modified to unmodified protein at 10 equivalent after 30 mins by HPLC-ESI/MS analysis
Procedure, shortened: (§1)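 Recombinant EV71 3C protease (40 µM) incubated with inhibitor at 30 °C in 50 mM Tris, 150 mM NaCl, 1 mM EDTA-2Na, pH 7.0. Free inhibitor and salts removed by three ultrafiltration washes with water (10 kDa cutoff). Analysis by HPLC-ESI-Orbitrap MS with 0.1% formic acid water/acetonitrile mobile phases. Spectra deconvoluted; modification given as adduct-to-unmodified protein peak intensity ratio (I_add/I_pro).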

Enterovirus A71 [8] = experiment: Irreversible covalent inhibition of Enterovirus 71 3C protease assessed as steady-state velocity approaching zero up to 64 uM using NMA-IEALFQGPPK(DNP)FR as substrate by fluorescence method
Enterovirus A71 [9] = experiment: Reversible inhibition of Enterovirus 71 3C protease assessed as recovery of enzyme activity at 10 to 20 equivalent using peptide substrate pre-incubated for 1 hr followed by dilution prior to substrate addition using ultra-filtered sample relative to control
RD = experiment: Cytotoxicity against human RD cells at 100 uM after 24 hrs by WST-1 assay relative to control; format: cell-based
[10] = Reversible inhibition of Enterovirus 71 3C protease assessed as overall inhibition constant using NMA-IEALFQGPPK(DNP)FR as substrate pre-incubated for 30 mins followed by substrate addition and measured over 30 mins by fluorescence method; parameters: species or system Enterovirus A71
Enterovirus A71 [11] = experiment: Binding affinity to Enterovirus 71 3C protease assessed as enzyme-compound covalent adduct formation via Cys147 residue by measuring ratio of peak intensity of covalently modified to unmodified protein at 10 to 20 equivalent after 1 hr by HPLC-ESI/MS analysis; procedure, shortened: as §1
Enterovirus A71 [12] = experiment: Reversible inhibition of Enterovirus 71 3C protease assessed as recovery of enzyme activity at 10 to 20 equivalent using peptide substrate pre-incubated for 1 hr followed by dialysis and subsequent substrate addition measured up to 72 hrs relative to control; parameters: scale not given: the % may be the effect or the level left
Enterovirus A71 [13] = experiment: Antiviral activity against pseudotyped FY Enterovirus A71 harboring luciferase reporter gene infected in HEK-293T cells in presence of glutathione by Bright-Glo Luciferase Assay; format: functional, organism-based
Enterovirus A71 [14] = experiment: Inhibition of Enterovirus 71 3C protease in presence of glutathione
Enterovirus A71 [15] = experiment: Antiviral activity against pseudotyped FY Enterovirus A71 harboring luciferase reporter gene infected in HEK-293T cells in presence of lysine by Bright-Glo Luciferase Assay; format: functional, organism-based
Enterovirus A71 [16] = experiment: Inhibition of Enterovirus 71 3C protease in presence of lysine
Enterovirus A71 [17] = experiment: Antiviral activity against pseudotyped FY Enterovirus A71 harboring luciferase reporter gene infected in HEK-293T cells in presence of ethanolamine by Bright-Glo Luciferase Assay; format: functional, organism-based
Enterovirus A71 [18] = experiment: Inhibition of Enterovirus 71 3C protease in presence of ethanolamine

| SMILES | EC50 (Enterovirus A71 [5]) | Activity (RD) | Ki [10] | other results |
| --- | --- | --- | --- | --- |
| COC(=O)/C=C/[C@H](C[C@@H]1CCCNC1=O)NC(=O)[C@H](Cc1ccc(F)cc1)NC(=O)c1cc(C)on1 | 18300 nM |  |  | inhibition [1]: < 50%; Ratio (Enterovirus A71 [2]): 34 M⁻¹ s⁻¹; inhibition [3]: inactive; inhibition [4]: < 50%; inhibition (Enterovirus A71 [6]): Tde; Ratio (Enterovirus A71 [7]): > 100; inhibition (Enterovirus A71 [8]): Active; Activity (Enterovirus A71 [9]): inactive |
| COC(=O)C(Cl)=C[C@H](C[C@@H]1CCCNC1=O)NC(=O)[C@H](Cc1ccc(F)cc1)NC(=O)c1cc(C)on1 | 670 nM | 100% | 152 nM | inhibition [1]: < 50%; inhibition [3]: inactive; inhibition [4]: < 50% |
| CCCOC(=O)/C(C#N)=C/[C@H](C[C@@H]1CCCNC1=O)NC(=O)[C@H](Cc1ccc(F)cc1)NC(=O)c1cc(C)on1 | 77 nM |  | 10.3 nM |  |
| CCNC(=O)/C(C#N)=C/[C@H](C[C@@H]1CCCNC1=O)NC(=O)[C@H](Cc1ccc(F)cc1)NC(=O)c1cc(C)on1 | 510 nM |  | 332 nM |  |
| CNC(=O)/C(C#N)=C/[C@H](C[C@@H]1CCCNC1=O)NC(=O)[C@H](Cc1ccc(F)cc1)NC(=O)c1cc(C)on1 | 400 nM |  | 304 nM | Ratio (Enterovirus A71 [11]): 0.1; inhibition [1]: < 50%; Activity (Enterovirus A71 [12]): 50%; inhibition [3]: inactive; inhibition [4]: < 50%; Activity (Enterovirus A71 [9]): Active |
| Cc1cc(C(=O)N[C@@H](Cc2ccc(F)cc2)C(=O)N[C@H](/C=C(\C#N)c2ccc3ccccc3c2)C[C@@H]2CCCNC2=O)no1 | 13000 nM |  |  |  |
| CCCN(C(=O)OC(C)(C)C)C(=O)/C(C#N)=C/[C@H](C[C@@H]1CCCNC1=O)NC(=O)[C@H](Cc1ccc(F)cc1)NC(=O)c1cc(C)on1 | 89 nM |  | 18 nM |  |
| CNC(=O)/C=C/[C@H](C[C@@H]1CCCNC1=O)NC(=O)[C@H](Cc1ccc(F)cc1)NC(=O)c1cc(C)on1 | 21000 nM |  |  | Ratio (Enterovirus A71 [2]): 46 M⁻¹ s⁻¹; inhibition (Enterovirus A71 [6]): Tde; Ratio (Enterovirus A71 [7]): > 100; inhibition (Enterovirus A71 [8]): Active |
| Cc1cc(C(=O)N[C@@H](Cc2ccc(F)cc2)C(=O)N[C@H](C=O)C[C@@H]2CCCNC2=O)no1 |  |  |  | inhibition [1]: < 50%; inhibition [4]: Active |
| Cc1cc(C(=O)N[C@@H](Cc2ccc(F)cc2)C(=O)N[C@H](/C=C(/C#N)c2ccccn2)C[C@@H]2CCCNC2=O)no1 | 2700 nM | 90% | 693 nM |  |
| Cc1cc(C(=O)N[C@@H](Cc2ccc(F)cc2)C(=O)N[C@H](/C=C(\C#N)c2ccccc2)C[C@@H]2CCCNC2=O)no1 | > 100000 nM |  |  |  |
| Cc1cc(C(=O)N[C@@H](Cc2ccc(F)cc2)C(=O)N[C@@H](C[C@@H]2CCCNC2=O)C(O)C#N)no1 (stereo partly specified) |  |  |  | inhibition [1]: Active; inhibition [4]: Active |
| CCOC(=O)C(Br)=C[C@H](C[C@@H]1CCCNC1=O)NC(=O)[C@H](Cc1ccc(F)cc1)NC(=O)c1cc(C)on1 | 350 nM | 100% | 117 nM |  |
| CC(C#N)=C[C@H](C[C@@H]1CCCNC1=O)NC(=O)[C@H](Cc1ccc(F)cc1)NC(=O)c1cc(C)on1 | > 100000 nM |  |  |  |
| Cc1cc(C(=O)N[C@@H](Cc2ccc(F)cc2)C(=O)N[C@H](C=C(Cl)C#N)C[C@@H]2CCCNC2=O)no1 | > 100000 nM | 100% |  |  |
| Cc1cc(C(=O)N[C@@H](Cc2ccc(F)cc2)C(=O)N[C@H](/C=C(\C#N)c2ccccn2)C[C@@H]2CCCNC2=O)no1 | 460 nM | 100% | 119 nM | inhibition [1]: < 50%; inhibition [3]: inactive; inhibition [4]: 65% |
| CCCNC(=O)/C(C#N)=C/[C@H](C[C@@H]1CCCNC1=O)NC(=O)[C@H](Cc1ccc(F)cc1)NC(=O)c1cc(C)on1 | 990 nM |  | 752 nM |  |
| CCOC(=O)/C=C/[C@H](C[C@@H]1CCCNC1=O)NC(=O)[C@H](Cc1ccc(F)cc1)NC(=O)c1cc(C)on1 | 17000 nM |  |  | Ratio (Enterovirus A71 [2]): 72 M⁻¹ s⁻¹; inhibition (Enterovirus A71 [6]): Tde; inhibition (Enterovirus A71 [8]): Active |
| COC(=O)C(C#N)C[C@H](C[C@@H]1CCCNC1=O)NC(=O)[C@H](Cc1ccc(F)cc1)NC(=O)c1cc(C)on1 (mixture of isomers) | > 100000 nM |  |  |  |
| CCOC(=O)C(Cl)=C[C@H](C[C@@H]1CCCNC1=O)NC(=O)[C@H](Cc1ccc(F)cc1)NC(=O)c1cc(C)on1 | 380 nM | 100% | 164 nM |  |
| Cc1cc(C(=O)N[C@@H](Cc2ccc(F)cc2)C(=O)N[C@H](/C=C(\C#N)C(=O)N(C)C)C[C@@H]2CCCNC2=O)no1 | 110 nM |  | 94 nM | Activity (Enterovirus A71 [13]): Active; Ratio (Enterovirus A71 [11]): 1; inhibition (Enterovirus A71 [14]): inactive; Activity (Enterovirus A71 [15]): Active; inhibition (Enterovirus A71 [16]): Active; Activity (Enterovirus A71 [17]): Active; inhibition (Enterovirus A71 [18]): Active |
| Cc1cc(C(=O)N[C@@H](Cc2ccc(F)cc2)C(=O)N[C@H](C=C(Br)C#N)C[C@@H]2CCCNC2=O)no1 | > 100000 nM | 100% |  |  |
| CCOC(=O)/C(C#N)=C/[C@H](C[C@@H]1CCCNC1=O)NC(=O)[C@H](Cc1ccc(F)cc1)NC(=O)c1cc(C)on1 | 72 nM |  | 13.1 nM |  |
| Cc1cc(C(=O)N[C@@H](Cc2ccc(F)cc2)C(=O)N[C@H](/C=C(/C#N)c2ccsc2)C[C@@H]2CCCNC2=O)no1 | 19500 nM |  |  |  |
| Cc1cc(C(=O)N[C@@H](Cc2ccc(F)cc2)C(=O)N[C@H](CC(C#N)c2ccccn2)C[C@@H]2CCCNC2=O)no1 (mixture of isomers) | > 100000 nM | 50% |  |  |
| Cc1cc(C(=O)N[C@@H](Cc2ccc(F)cc2)C(=O)N[C@H](/C=C(\C#N)c2ccsc2)C[C@@H]2CCCNC2=O)no1 | 3100 nM |  | 516 nM | inhibition [1]: < 50%; inhibition [3]: inactive; inhibition [4]: < 50% |
| COC(=O)C(Br)=C[C@H](C[C@@H]1CCCNC1=O)NC(=O)[C@H](Cc1ccc(F)cc1)NC(=O)c1cc(C)on1 | 290 nM | 100% | 115 nM |  |
| Cc1cc(C(=O)N[C@@H](Cc2ccc(F)cc2)C(=O)N[C@H](/C=C(\C#N)C(=O)OC(C)C)C[C@@H]2CCCNC2=O)no1 | 58 nM |  | 16.1 nM |  |
